Source: ChEMBL document CHEMBL4680095, “Potent Antitumor Activities and Structure Basis of the Chiral β-Lactam Bridged Analogue of Combretastatin A-4 Binding to Tubulin” (J Med Chem, 2016)
Calls of active or inactive are those of the source. The calls are words filed in the database; no cut-off is given here.

Columns and labels:
[1] = Inhibition of pig brain tubulin polymerization incubated for 20 mins by spectrophotometry; format: tissue-based, Sus scrofa
[2] = Toxicity in Balb/C mouse; details: in vivo
[3] = test system: A2780; test: Growth inhibition of human A2780 cells; format: functional, cell-based
[4] = test system: MDA-MB-231; test: Growth inhibition of human MDA-MB-231 cells; format: functional, cell-based
[5] = test system: SK-OV-3; test: Growth inhibition of human SK-OV-3 cells; format: functional, cell-based
[6] = test system: HeLa; test: Growth inhibition of human HeLa cells; format: functional, cell-based
[7] = test system: A2780; test: Antitumor activity against human A2780 cells xenografted in Balb/C mouse assessed as inhibition of tumor growth at 12.5 mg/kg, ip dosed once every 2 days; format: functional, organism-based; details: time 2.0 day
In short: (§1)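 Xenograft model built by subcutaneous inoculation of A2780 cells into female Balb/C nude mice, then treated at 12.5 mg/kg. Read-outs named per line: tumor growth, main organs examined for abnormalities, body weight monitored.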

[8] = Toxicity in Balb/C mouse xenografted with human A2780 cells assessed as induction of body weight loss at 12.5 mg/kg, ip dosed once every 2 days; format: organism-based; details: in vivo, 48 h, time 2 day; in short: as §1
[9] = Toxicity in Balb/C mouse xenografted with human A2780 cells assessed as induction of abnormalities of visceral organs at 12.5 mg/kg, ip dosed once every 2 days; format: organism-based; details: in vivo, 48 h, time 2 day; in short: as §1

SMILES | IC50 [1] | LD50 [2] | IC50 [3] | IC50 [4] | IC50 [5] | IC50 [6] | TGI [7] | Activity [8] | Activity [9]
COc1ccc(/C=C\c2cc(OC)c(OC)c(OC)c2)cc1O [COMBRETASTATIN A4] | 1320 nM |  |  |  |  |  |  |  | 
COc1cc2c(c(OC)c1OC)-c1ccc(OC)c(=O)cc1[C@@H](NC(C)=O)CC2 [COLCHICINE] |  | 4 mg/kg |  |  |  |  |  |  | 
C=C1C(=O)N(c2cc(OC)c(OC)c(OC)c2)[C@H]1c1ccc(OC)c(O)c1 | 6600 nM |  | 115 nM | 308 nM | 114 nM | 243 nM |  |  | 
COc1ccc([C@H]2[C@@H](C)C(=O)N2c2cc(OC)c(OC)c(OC)c2)cc1O | 3500 nM | > 500 mg/kg | 31 nM | 56 nM | 57 nM | 63 nM | Active | Non-Toxic | Non-Toxic
C=C1C(=O)N(c2cc(OC)c(OC)c(OC)c2)[C@@H]1c1ccc(OC)c(O)c1 | > 100000 nM |  | 4600 nM | > 10000 nM | 3500 nM | 5500 nM |  |  | 
